The source made the active and inactive calls. The rule behind the calls is not given here.
Experiments:
[1] = Metabolic stability in human liver microsome assessed as half life at 5 uM in presence of NADPH incubated up to 60 mins by HPLC analysis; assay type: ADME; settings: microsomes, 1 h
[2] = Toxicity in zebra fish embryo assessed as visual capacity changes at 1 to 100 uM […] by optokinetic reflex assay; design: species or system Danio rerio; settings: zebrafish, dose 1-100 µM
Method in brief: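 Wildtype Tübingen larvae at 28.5 °C were exposed from 3 days old for 2 days to 1–100 µM (1, 10, 25, 50, 100) in embryo medium, against 0.1% DMSO vehicle. 8 larvae per group. Visual function was then tested by optokinetic reflex at 2 days post-treatment, on 5-day-old larvae.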

NIH3T3 [3] = test: Cytotoxicity in mouse NIH3T3 cells assessed as reduction in cell viability at 50 uM incubated for 24 hrs by neutral red uptake method based UV/visible spectrophotometer analysis; assay type: toxicity; settings: nih3t3, 24 h
Method in brief: (§1)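 NIH3T3 mouse fibroblasts grown in DMEM with 10% FCS, L-glutamine/pen-strep and non-essential amino acids (37 °C, 5% CO2). Exposed 24 h to compound diluted from a DMSO stock into medium. Viability measured by Neutral Red uptake: 3 h in NR medium, then acetic acid/ethanol desorb, absorbance at 540 nm. Student's t-test, p<0.05.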

[4] = Toxicity in zebra fish embryo assessed as mild cardiac edema at 100 uM […]; design: species or system Danio rerio; settings: zebrafish
Method in brief: (§2)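 Wildtype Tübingen zebrafish larvae reared at 28.5 °C (14 h light/10 h dark) in embryo medium with methylene blue. From 3 days old, exposed for 2 days to 1, 10, 25, 50 or 100 µM in embryo medium, or 0.1% DMSO vehicle. 4 larvae per well in 400 µL, 8 larvae per group. Larvae scored for swim bladder inflation and cardiac edema.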

Heart [5] = test: Cardiotoxicity in Langendorff-perfused Sprague-Dawley rat heart assessed as effect on QRS interval time at 0.01 uM by ECG analysis (reference value: 15.2 +/-0.2 milliseconds); assay type: toxicity, tissue-based
NIH3T3 [6] = test: Cytotoxicity in mouse NIH3T3 cells assessed as reduction in cell viability at 25 uM incubated for 24 hrs by neutral red uptake method based UV/visible spectrophotometer analysis; assay type: toxicity; settings: nih3t3, 24 h; method in brief: as §1
Heart [7] = test: Cardiotoxicity in Langendorff-perfused Sprague-Dawley rat heart assessed as effect on QTc interval time at 1 uM by ECG analysis (reference value: 150.5 +/-5.5 milliseconds); assay type: toxicity, tissue-based
Heart [8] = test: Cardiotoxicity in Langendorff-perfused Sprague-Dawley rat heart assessed as effect on QTc interval time at 10 uM by ECG analysis (reference value: 150.5 +/-5.5 milliseconds); assay type: toxicity, tissue-based
Heart [9] = test: Cardiotoxicity in Langendorff-perfused Sprague-Dawley rat heart assessed as effect on HR at 1 uM by ECG analysis (reference value: 235.7 +/-8.3 bpm); assay type: toxicity, tissue-based
Heart [10] = test: Cardiotoxicity in Langendorff-perfused Sprague-Dawley rat heart assessed as effect on PQ interval time at 1 uM by ECG analysis (reference value: 43.6 +/-2.5 milliseconds); assay type: toxicity, tissue-based
Heart [11] = test: Cardiotoxicity in Langendorff-perfused Sprague-Dawley rat heart assessed as effect on HR at 10 uM by ECG analysis (reference value: 235.7 +/-8.3 bpm); assay type: toxicity, tissue-based
[12] = Toxicity in zebra fish embryo at 50 uM […]; design: species or system Danio rerio; settings: zebrafish; method in brief: as §2
Homo sapiens [13] = organism: Homo sapiens; test: Antifibrotic activity in TGF-beta1-induced human Lung parenchyma assessed as inhibition of collagen 1 mRNA expression at 4.1 uM incubated upto 7 days by qRT-PCR analysis; assay type: functional; settings: time <= 7.0 day
Method in brief: (§3)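 Human lung parenchyma pieces (2 mm³) cultured in DMEM with TGF-β1 (10 ng/mL) plus compound at 0.41 or 4.1 μM or vehicle (0.1% DMSO). Tissue collected on day 7, homogenized, total RNA purified, then qRT-PCR for HDAC6, collagen I, collagen III, αSMA and fibronectin. Relative expression by the 2^-Ct method; n=3, paired t test.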

Heart [14] = test: Cardiotoxicity in Langendorff-perfused Sprague-Dawley rat heart assessed as effect on QTc interval time at 0.01 uM by ECG analysis (reference value: 150.5 +/-5.5 milliseconds); assay type: toxicity, tissue-based
Heart [15] = test: Cardiotoxicity in Langendorff-perfused Sprague-Dawley rat heart assessed as effect on HR at 0.01 uM by ECG analysis (reference value: 235.7 +/-8.3 bpm); assay type: toxicity, tissue-based
Heart [16] = test: Cardiotoxicity in Langendorff-perfused Sprague-Dawley rat heart assessed as effect on PQ interval time at 10 uM by ECG analysis (reference value: 43.6 +/-2.5 milliseconds); assay type: toxicity, tissue-based
Heart [17] = test: Cardiotoxicity in Langendorff-perfused Sprague-Dawley rat heart assessed as effect on RR time at 0.1 uM by ECG analysis (reference value: 257.2 +/-8.1 milliseconds); assay type: toxicity, tissue-based
Heart [18] = test: Cardiotoxicity in Langendorff-perfused Sprague-Dawley rat heart assessed as effect on RR time at 10 uM by ECG analysis (reference value: 257.2 +/-8.1 milliseconds); assay type: toxicity, tissue-based
Heart [19] = test: Cardiotoxicity in Langendorff-perfused Sprague-Dawley rat heart assessed as effect on QRS interval time at 10 uM by ECG analysis (reference value: 15.2 +/-0.2 milliseconds); assay type: toxicity, tissue-based
Heart [20] = test: Cardiotoxicity in Langendorff-perfused Sprague-Dawley rat heart assessed as effect on QTc interval time at 0.1 uM by ECG analysis (reference value: 150.5 +/-5.5 milliseconds); assay type: toxicity, tissue-based
[21] = Mutagenecity in Salmonella typhimurium TA98 in presence of S9 fraction at 1 to 75 uM incubated for 90 mins by Ames test; assay type: toxicity, subcellular; settings: salmonella enterica subsp. enterica serovar typhimurium, s9, 1.5 h, dose 1-75 µM
NIH3T3 [22] = test: Cytotoxicity in mouse NIH3T3 cells assessed as reduction in cell viability at 5 uM incubated for 24 hrs by neutral red uptake method based UV/visible spectrophotometer analysis; assay type: toxicity; settings: nih3t3, 24 h
Method in brief: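 NIH3T3 fibroblasts grown in DMEM with 10% FCS, L-glutamine/pen-strep and non-essential amino acids at 37 °C, 5% CO2. Monolayers exposed 24 h to compound diluted from a DMSO stock into medium. Neutral Red medium then added for 3 h at 37 °C. Dye extracted with acetic acid/ethanol desorb solution and absorbance read at 540 nm. Student's t-test, p<0.05.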

Heart [23] = test: Cardiotoxicity in Langendorff-perfused Sprague-Dawley rat heart assessed as effect on QRS interval time at 1 uM by ECG analysis (reference value: 15.2 +/-0.2 milliseconds); assay type: toxicity, tissue-based
[24] = Cytotoxicity in mouse NIH3T3 cells assessed as reduction in cell viability by measuring toxic concentration incubated for 24 hrs by neutral red uptake method based UV/visible spectrophotometer analysis; assay type: toxicity; settings: read-out: TC50
Method in brief: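 NIH3T3 mouse fibroblasts grown in DMEM with 10% FCS, L-glutamine/penicillin/streptomycin and non-essential amino acids, 37 °C, 5% CO2. DMSO stocks diluted in complete medium, applied to monolayers for 24 h at several concentrations. Viability by Neutral Red uptake: 3 h dye loading, desorb in acetic acid/ethanol, absorbance at 540 nm. Student's t-test, p < 0.05.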

Heart [25] = test: Cardiotoxicity in Langendorff-perfused Sprague-Dawley rat heart assessed as effect on QT interval time at 0.1 uM by ECG analysis (reference value: 76.2 +/-2.9 milliseconds); assay type: toxicity, tissue-based
Homo sapiens [26] = organism: Homo sapiens; test: Antifibrotic activity in TGF-beta1-induced human Lung parenchyma assessed as inhibition of alpha-SMA mRNA expression at 4.1 uM incubated upto 7 days by qRT-PCR analysis; assay type: functional; settings: time <= 7.0 day; method in brief: as §3

## CN1CCC2(CC1)c1ccccc1N(Cc1ccc(C(=O)NO)cc1)C2c1ccccc1F (racemic)
[1]
  t1/2: 51.68 min

## CC1(C)c2ccccc2N(Cc2ccc(C(=O)NO)cc2)C1c1cccnc1 (racemic)
[2]
  Activity: Non-Toxic
NIH3T3 [3]
  Activity: 71%
[4]
  Activity: Toxic
Heart [5]
  Time: 15.6 ms
NIH3T3 [6]
  Activity: 87%
Heart [7]
  Time: 150.8 ms
Heart [8]
  Time: 145.3 ms
Heart [9]
  Activity: 235.4 bpm
Heart [10]
  Time: 44.5 ms
Heart [11]
  Activity: 207.9 bpm
[12]
  Activity: Non-Toxic
Homo sapiens [13]
  Activity: Active
Heart [14]
  Time: 154.6 ms
Heart [15]
  Activity: 235.4 bpm
Heart [16]
  Time: 50.4 ms
Heart [17]
  Time: 253.7 ms
Heart [18]
  Time: 294.1 ms
Heart [19]
  Time: 18 ms
Heart [20]
  Time: 155.1 ms
[21]
  Activity: Non-Toxic
NIH3T3 [22]
  Activity: 98%
Heart [23]
  Time: 15.8 ms
[24]
  CC50 at 24 h: 75 µM
Heart [25]
  Time: 78 ms
Homo sapiens [26]
  Activity: Active
